Ecoli WT expand: growth inhibitors of wild-type E. coli, primary screen, strain BW25113, expanded library, OD600; OD600 absorbance; growth inhibition, % at 100 µM; 98,000 tested, 0.15% active; AID 710, 2007;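 active means growth inhibition above about 50% at one test dose, limit read from the data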;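 further: growth measured after 20 h incubation at 37 °C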
tolC growth inh: growth inhibitors of E. coli tolC mutant, primary screen, strain BW25113 ΔtolC::kan, 384-well | OD615 | growth inhibition, % at 10 µM (by protocol) | 65,000 tested, 2.2% active | AID 573, 2007;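 active means growth inhibition at or above a cutoff equal to the mean over every tested compound plus 3 SD, cut at about 60% in these data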;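 further: growth measured after 20 h incubation at 37 °C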
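Doses: one dose of 10 µM final / Material: E. coli BW25113 ΔtolC::kan, tolC deletion mutant strain / Buffer or medium: LB with kanamycin 50 µg/mL / Evaluation: percent growth inhibition / Detection: optical density read at 615 nm / Incubation: 37 °C, 20 h exposure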
CYP2C9 activ: human CYP2C9 activators, primary screen, biochemical, luminescence. Cytochrome P450 2C9 (Homo sapiens), P11712. recombinant CYP2C9, luciferin-H conversion; hits give high values; factor 1 = untreated enzyme, 0 = blocked. activation factor at 5 µM. 96,000 tested, 1.4% active;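 active means activation factor of 2 or more for CYP2C9 at a 5 µM dose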;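 further: 0 = sulfaphenazole-blocked wells and 1 = vehicle-only wells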
CYP2C9 inh: blockers of cytochrome P450 2C9 activity – biochemical, luminescence, ADME assay, primary screen. P11712. CYP2C9 Supersomes, luciferin-H conversion. inhibition, % at 5 µM. 96,000 tested, 20% active. AID 777, 2007;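 active means blocking of liver enzyme CYP2C9 beyond about 50% at 5 µM, limit read from the data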
CYP2C19 act: human CYP2C19 activators, primary screen, biochemical, luminescence | Cytochrome P450 2C19 (Homo sapiens), P33261 | recombinant CYP2C19, luciferin-H EGE luminescence; hits give high values; 0 = fully inhibited enzyme, 1 = untreated enzyme | activation factor at 5 µM | 96,000 tested, under 10 active;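 active means activation factor of at least 2 at 5 µM in the primary screen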;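 further: 0 = wells with 2.5 mM tranylcypromine and 1 = vehicle-only wells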
Target sequence (P33261 whole entry, looked up): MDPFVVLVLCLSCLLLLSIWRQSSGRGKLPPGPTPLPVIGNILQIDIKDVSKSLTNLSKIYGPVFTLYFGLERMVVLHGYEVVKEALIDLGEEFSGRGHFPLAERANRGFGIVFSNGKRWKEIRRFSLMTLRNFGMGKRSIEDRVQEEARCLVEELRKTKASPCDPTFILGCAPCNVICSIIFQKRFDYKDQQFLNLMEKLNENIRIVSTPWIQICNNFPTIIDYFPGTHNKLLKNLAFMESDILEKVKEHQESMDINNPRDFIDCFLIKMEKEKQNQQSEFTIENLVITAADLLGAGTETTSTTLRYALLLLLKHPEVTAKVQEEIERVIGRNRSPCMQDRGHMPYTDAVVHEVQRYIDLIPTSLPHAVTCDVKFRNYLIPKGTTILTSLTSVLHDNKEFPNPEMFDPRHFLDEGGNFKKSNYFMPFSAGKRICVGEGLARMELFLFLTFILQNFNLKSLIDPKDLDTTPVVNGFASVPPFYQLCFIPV
CYP2C19 inh: blockers of cytochrome P450 2C19 activity – biochemical, luminescence, ADME assay, primary screen; 96,000 tested, 21% active; inhibition, % at 5 µM; P33261; AID 778, 2007; CYP2C19 Supersomes, luciferin-H EGE luminescence, 30 min;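 active means CYP2C19 inhibition above a set limit at 5 µM in the primary screen, cut at about 50% in these data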;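 further: plate controls were negative control wells for no effect and 2.5 mM tranylcypromine positive control for full effect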
Numbers without * were called inactive; nt = no result shown. Only some compounds are listed: those with a hit (about 29% of all), similar ones and a draw of the others.

SMILES	Ecoli WT expand	tolC growth inh	CYP2C9 activ	CYP2C9 inh	CYP2C19 act	CYP2C19 inh
O=C1c2ccccc2C(Nc2ccc(S(=O)(=O)N3CCOCC3)cc2)N1c1ccccn1 (stereo unspecified)	-2.0	nt	0.2	77.2*	0.7	34.1
COC(=O)c1cc(COc2ccc3c4c(c(=O)oc3c2)CCCC4)c(C)o1	-1.0	-1.3	0.9	6.6	1	3.2
O=C(Cc1ccc(-n2c(=S)[nH]c3ccccc3c2=O)cc1)N1CCC(N2CCCCC2)CC1	-6.0	nt	0.1	92.0*	1	-2.4
CCOc1cc(C)c(C(C)C)cc1S(=O)(=O)n1ccc(C)n1	-8.0	27.4	0.6	37.7	0.5	54.2*
CC(C)c1ccc(S(=O)(=O)N2CCN(C(=O)c3cccc(F)c3)CC2)cc1	-3.0	6.4	0.3	66.6*	0.3	67.0*
COc1ccc(-c2nc(-c3ccccc3)[nH]c(=O)c2C#N)cc1	-12.0	nt	0.3	65.3*	1.2	-16.5
Cc1cc(C(=O)N2CCN(Cc3ccccc3)CC2)on1	12.0	nt	0.9	9.8	0	95.1*
CCOC(=O)CSc1cc(CSc2ccccc2)nc(-c2ccccc2)n1	3.0	nt	0.7	29.7	0.4	57.1*
C=CCNC(NC(=O)c1ccccc1)(C(=O)OCC)C(F)(F)F (stereo unspecified)	-3.0	-11.4	0.8	20.4	0.4	63.6*
O=C(CCCC(=O)N(c1ccc2c(c1)OCCO2)C(C(=O)NC1CCCCC1)c1ccc(F)cc1)Nc1ccccn1 (stereo unspecified)	-3.0	nt	2*	-99.7	0.5	51.7*
Cc1cc(C)cc(NC(=O)c2ccc(CSc3nnc(C)s3)cc2)c1	1.0	nt	2*	-98.4	0.6	35.5
CC1=C(C(=O)Nc2ccccc2C)C(c2cccnc2)n2nc(CCCO)nc2N1 (stereo unspecified)	6.0	-12.2	0.5	52.9*	1.2	-15.3
Cc1ccc(S(=O)(=O)N2CCOCC2)cc1C(=O)OCC(=O)Nc1ccc2c(c1)OCO2	-5.0	nt	0.5	52.6*	0.6	41.1
CCC(C)NC(=O)CSc1nc2ccc(N3CCOCC3)cc2c(=O)n1CCc1ccccc1 (stereo unspecified)	2.0	-0.7	0.9	5.1	1	1.4
O=C(Nc1nnc(-c2ccccc2Cl)o1)c1nc2ccccc2s1	-2.0	nt	0.7	34.2	0.3	68.6*
Cc1noc(C)c1COC(=O)CN(C)S(=O)(=O)c1ccc(Cl)cc1	-4.0	6.5	0.8	17.6	0.6	40.9
O=C1NN(c2ccccc2)C(=O)C2C3C=CC(C4CC34)C12 (stereo unspecified)	-3.0	nt	1.2	-20.1	1	-1.9
CC(C)n1c(NCc2nc3ccccc3n2C)nc2ccccc21	10.0	27.6	0.5	53.8*	0.2	84.3*
Cc1cc(C)cc(NC(=O)C2CCCN(S(=O)(=O)c3cnc[nH]3)C2)c1 (stereo unspecified)	7.0	-4.5	0.1	92.9*	0.2	80.9*
CCOCC(=O)Nc1cc(C(=O)OC)ccc1C(=O)OC	0.0	-6.4	0.7	26.9	0.7	28.7
CCCc1[nH]nc2c1C(c1ccc(OC)c(CSC3=NCCS3)c1)C(C#N)=C(N)O2 (stereo unspecified)	5.0	86.9*	0.4	57.8*	0.5	45.4
COCCNC(=O)c1c(N)n(-c2ccccc2)c2nc3ccccc3nc12	-5.0	nt	0.8	19.1	0.9	14.6
Cc1ccc(C(=O)c2cn[nH]c2-c2ccccc2O)cc1	0.0	nt	0.6	44.1	0.1	89.2*
CNC(=O)C1C(=S)NC(N)=C(C#N)C1c1ccccc1 (stereo unspecified)	10.0	nt	0.9	14.1	1.1	-8.3
CC(NC(=O)COc1ccc(Oc2ccccc2)cc1)C(=O)O (stereo unspecified)	-3.0	nt	1.1	-7.4	1.2	-15.3
SMILES	Ecoli WT expand	tolC growth inh	CYP2C9 activ	CYP2C9 inh	CYP2C19 act	CYP2C19 inh
CCOc1ccc(NC(=O)c2ccco2)cc1	7.0	-7.4	0.9	5.0	0.8	21.5
O=C(CCC(=O)N1CCOCC1)Nc1nnc(C2CCCCC2)s1	3.0	nt	1	-1.7	0.9	14.0
Cc1cc(C)nc(SCC(=O)N2CCCCC2)n1	8.0	1.5	1.2	-18.5	1	-4.8
O=c1[nH]c2ccccc2n1Cc1ccccc1	-6.0	nt	1	2.0	0.7	26.7
COc1ccc(NC(=O)c2c(C(F)(F)F)nn(C)c2SCc2ccccc2Cl)cc1	-8.0	nt	0.1	87.2*	0.8	24.1
Cc1nc(CSc2nnc3scc(-c4ccccc4)n23)cs1	-5.0	-2.2	0.9	8.9	0.8	23.2
COc1ccc(OCCCC(=O)Nc2ccc3c(c2)OCCO3)cc1	-5.0	-6.8	0.1	86.1*	0.2	76.3*
C=CCNC(=O)COC(=O)COc1ccc(Cl)cc1C	-3.0	nt	1.2	-15.1	0.9	7.0
c1ccc(CCn2c3ccccc3c3nnc(SCc4ccc5nonc5c4)nc32)cc1	-19.0	nt	0.5	45.6	0.8	21.3
CCOc1ccc2nc(COC(=O)c3ccco3)c(C(C)=O)[n+]([O-])c2c1	-3.0	30.5	1	3.5	0.8	15.8
Cc1ccc(C(=O)CCCn2nnc(-c3cccnc3)n2)cc1C	7.0	nt	0.4	55.1*	0.2	80.0*
CC1=C(C#N)c2nc(N)c(C#N)c(C)c2/C1=C\c1ccccc1	nt	73.7*	nt	nt	nt	nt
CCN(CC)CC(C)CNC(=O)CC(C(=O)N1CCc2ccccc21)n1ccnc1 (stereo unspecified)	13.0	-21.8	nt	nt	nt	nt
CCCCCn1c(CN(C)Cc2ccccc2)nc2c1c(=O)n(C)c(=O)n2C	-13.0	27.6	0	99.7*	0.2	82.1*
O=C(Nc1nnc(-c2cccs2)o1)c1ccco1	6.0	-0.6	0.7	33.7	1	-4.1
COC(=O)c1c(-c2ccco2)csc1NC(=O)C1CC=CCC1C(=O)O (stereo unspecified)	-1.0	5.8	1	4.5	1	4.6
CCCCCOC(=O)C1=C(C)N(C)C(=O)NC1c1cc(Br)c(O)c(OC)c1 (stereo unspecified)	-3.0	48.0	0.3	69.8*	0.4	59.4*
CCOc1cc(/C=C2\N=C(SCC)SC2=O)cc([N+](=O)[O-])c1OC(C)=O	-9.0	nt	0.3	71.7*	1.1	-8.4
Cc1ccc(SCC(=O)NCCN2C(=O)CSC2=O)cc1C	-1.0	nt	1.3	-28.1	0	97.0*
